Laboratory results from ChEMBL document CHEMBL4311980, “Discovery of 2-isoxazol-3-yl-acetamide analogues as heat shock protein 90 (HSP90) inhibitors with significant anti-HIV activity” (Eur J Med Chem, 2019).
The source made the active and inactive calls. No cut-off for these calls is given here.

Legend:
[1] = Cytotoxicity against human TZM-bl cells assessed as maximum non-cytotoxic concentration after 48 hrs by MTT assay; assay type: cell-based; settings: read-out: MNCC
Procedure, shortened: (§1)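 Cells were seeded at 25,000/well in complete medium with compound at different concentrations, with untreated and DMSO controls, and incubated 48 h. MTT (5 mg/mL stock) was added for 4 h at 37 °C in the dark. Formazan was dissolved in isopropanol and A570 read. CC50 and highest non-cytotoxic concentration were derived from this assay.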

[2] = system: Human immunodeficiency virus 1; assay: Antiviral activity against HIV1 NL4-3 infected in human TZM-bl cells assessed as reduction in viral replication at 100 nM measured at 48 hrs post-infection by steady-glo reporter gene assay relative to control; assay type: functional; settings: Human immunodeficiency virus 1, NL4-3, TZM-bl
Procedure, shortened: (§2)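 TZM-bl cells (0.15×10^6/well) were infected with 0.5 MOI HIV-1 NL4-3 12 h after seeding and treated at the highest non-cytotoxic concentration, which was set by MTT assay. At 48 h post-infection, cells were lysed and mixed 1:1 with Steady-Glo substrate, and luminescence was read.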

[3] = system: Human immunodeficiency virus 1; assay: Antiviral activity against HIV-1 NL4-3 infected in human TZM-bl cells assessed as reduction in viral replication at 1000 nM measured at 48 hrs post-infection by steady-glo reporter gene assay relative to control; assay type: functional; settings: Human immunodeficiency virus 1, NL4-3, TZM-bl; procedure, shortened: as §2
[4] = Cytotoxicity against human CEM-GFP cells assessed as reduction in cell viability after 48 hrs by MTT assay; assay type: cell-based; procedure, shortened: as §1
[5] = system: Human immunodeficiency virus 1; assay: Antiviral activity against HIV-1 NL4-3 infected in human CEM-GFP cells assessed as suppression of viral replication by measuring reduction in p24 level measured at 72 hrs post-infection by ELISA; assay type: functional, organism-based; settings: Human immunodeficiency virus 1, NL4-3, CEM-GFP
Procedure, shortened: (§3)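 Cells were incubated with 0.5 MOI virus in the presence of polybrene at 37 °C for 4 h with intermittent mixing, then washed and plated in complete RPMI-1640. Compound added at different concentrations, with untreated and DMSO controls. PBMC were PHA-activated. Supernatant p24 measured by capture ELISA (A450) at 72 h. % inhibition calculated relative to untreated cells.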

[6] = Cytotoxicity against human Jurkat J6 cells assessed as reduction in cell viability after 48 hrs by MTT assay; assay type: cell-based; procedure, shortened: as §1
[7] = Cytotoxicity against human U937 cells assessed as reduction in cell viability after 48 hrs by MTT assay; assay type: cell-based, U-937; procedure, shortened: as §1
[8] = Cytotoxicity against human PBMC assessed as reduction in cell viability after 48 hrs by MTT assay; assay type: cell-based; procedure, shortened: as §1
[9] = system: Human immunodeficiency virus 1; assay: Antiviral activity against HIV-1 NL4-3 infected in human Jurkat J6 cells assessed as suppression of viral replication by measuring reduction in p24 level measured at 72 hrs post-infection by ELISA; assay type: functional, organism-based; settings: Human immunodeficiency virus 1, Jurkat; procedure, shortened: as §3
[10] = system: Human immunodeficiency virus 1; assay: Antiviral activity against HIV-1 NL4-3 infected in human U937 cells assessed as suppression of viral replication by measuring reduction in p24 level measured at 72 hrs post-infection by ELISA; assay type: functional, organism-based; settings: Human immunodeficiency virus 1, U-937, 72 h; procedure, shortened: as §3
[11] = system: Human immunodeficiency virus 1; assay: Antiviral activity against HIV-1 NL4-3 infected in human PBMC assessed as suppression of viral replication by measuring reduction in p24 level measured at 72 hrs post-infection by ELISA; assay type: functional, organism-based; settings: Human immunodeficiency virus 1, 72 h; procedure, shortened: as §3
[12] = Therapeutic index, ratio of CC50 for human Jurkat J6 cells to IC50 for antiviral activity against HIV-1 NL4-3 infected in human Jurkat J6 cells; assay type: toxicity, cell-based; settings: read-out: Ratio CC50/IC50
Procedure, shortened: (§4)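 IC50 was determined from p24 ELISA 72 h after 0.5 MOI HIV-1 NL4-3 infection with compound at different concentrations. Therapeutic index = CC50/IC50.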

[13] = Therapeutic index, ratio of CC50 for human U937 cells to IC50 for antiviral activity against HIV-1 NL4-3 infected in human U937 cells; assay type: toxicity, cell-based; settings: read-out: Ratio CC50/IC50; procedure, shortened: as §4
[14] = Therapeutic index, ratio of CC50 for human PBMC to IC50 for antiviral activity against HIV-1 NL4-3 infected in human PBMC; assay type: toxicity; settings: read-out: Ratio CC50/IC50; procedure, shortened: as §4
[15] = system: HIV-1 M:B; assay: Antiviral activity against X4 tropic HIV-1 subtype-B 3B infected in human CEM-GFP cells assessed as suppression of viral replication by measuring reduction in p24 level measured at 72 hrs post-infection by ELISA; assay type: functional, cell-based; procedure, shortened: as §3
[16] = system: Human immunodeficiency virus 1; assay: Antiviral activity against R5X4 tropic HIV-1 subtype-B 89.6 infected in human CEM-GFP cells assessed as suppression of viral replication by measuring reduction in p24 level measured at 72 hrs post-infection by ELISA; assay type: functional, organism-based; settings: M:B_89.6; procedure, shortened: as §3
[17] = system: HIV-1 M:B; assay: Antiviral activity against R5 tropic HIV-1 subtype-B ADA infected in human CEM-GFP cells assessed as suppression of viral replication by measuring reduction in p24 level measured at 72 hrs post-infection by ELISA; assay type: functional, cell-based; procedure, shortened: as §3
[18] = system: Human immunodeficiency virus 1; assay: Antiviral activity against HIV-1 subtype C isolate indeiC infected in human CEM-GFP cells assessed as suppression of viral replication by measuring reduction in p24 level measured at 72 hrs post-infection by ELISA; assay type: functional, organism-based; procedure, shortened: as §3
[19] = system: HIV-1 M:B; assay: Antiviral activity against X4 tropic HIV-1 subtype-B 3B infected in human PBMC assessed as suppression of viral replication by measuring reduction in p24 level measured at 72 hrs post-infection by ELISA; assay type: functional; procedure, shortened: as §3
[20] = system: Human immunodeficiency virus 1; assay: Antiviral activity against R5X4 tropic HIV-1 subtype-B 89.6 infected in human PBMC assessed as suppression of viral replication by measuring reduction in p24 level measured at 72 hrs post-infection by ELISA; assay type: functional, organism-based; settings: M:B_89.6; procedure, shortened: as §3
[21] = system: HIV-1 M:B; assay: Antiviral activity against R5 tropic HIV-1 subtype-B ADA infected in human PBMC assessed as suppression of viral replication by measuring reduction in p24 level measured at 72 hrs post-infection by ELISA; assay type: functional; procedure, shortened: as §3
[22] = system: Human immunodeficiency virus 1; assay: Antiviral activity against HIV-1 subtype C isolate indeiC infected in human PBMC cells assessed as suppression of viral replication by measuring reduction in p24 level measured at 72 hrs post-infection by ELISA; assay type: functional, organism-based; procedure, shortened: as §3
[23] = system: Human immunodeficiency virus 1; assay: Antiviral activity against 0.01 to 0 1 MOI HIV-1 NL4-3 infected in human CEM-GFP cells assessed as suppression of viral replication by measuring reduction in p24 level at 1 uM measured at 72 hrs post-infection by ELISA; assay type: functional, organism-based
Procedure, shortened: (§5)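 Cells infected with HIV-1 NL4-3 at MOI 0.01, 0.1 or 1 in the presence of polybrene at 37 °C for 4 h. Cells then washed in serum-free RPMI-1640 and plated in complete RPMI-1640 with compound at its highest non-cytotoxic concentration. Untreated and DMSO controls. Supernatant p24 measured by antigen-capture ELISA (A450) at 72 h post-infection. % inhibition = (untreated − treated p24)/untreated p24 × 100.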

[24] = system: Human immunodeficiency virus 1; assay: Antiviral activity against 0.01 to 0 1 MOI HIV-1 NL4-3 infected in human PBMC assessed as suppression of viral replication by measuring reduction in p24 level at 1 uM measured at 72 hrs post-infection by ELISA; assay type: functional, organism-based; procedure, shortened: as §5
[25] = target: Human immunodeficiency virus type 1 reverse transcriptase (Human immunodeficiency virus 1) (UniProt Q72547); assay: Inhibition of HIV-1 reverse transcriptase RNA-dependent DNA polymerase activity assessed as reduction in biotin-dUTP incorporation at 1 uM using poly(A)/oligo (dT)15 as template/primer by ELISA
Procedure, shortened: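 RNA-dependent DNA polymerase activity of HIV-1 RT was tested with a colorimetric reverse transcriptase kit. Nevirapine served as positive control, with untreated and DMSO vehicle wells. Compound was tested at its highest non-cytotoxic concentration. n = 3.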

[26] = target: Protease (Human immunodeficiency virus 1) (UniProt Q9YQ12); assay: Inhibition of HIV-1 protease at 1 uM using synthetic peptide as substrate after 15 mins by fluorimetric based assay
Procedure, shortened: (§6)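 Cell-free fluorometric protease kit. HIV-1 protease was diluted in reaction buffer and loaded at 10 nmol/well with or without compound. Indinavir served as positive control, with untreated and DMSO controls. Fluorescence (Ex/Em 330/450 nm) was read 15 min after addition. n = 3.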

[27] = system: Human immunodeficiency virus 1; assay: Antiviral activity against HIV-1 NL4-3 infected in CEM-GFP cells assessed as reduction in HSP90 expression measured at 72 hrs post-infection by immunoblotting analysis; assay type: functional, organism-based
Procedure, shortened: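 CEM-GFP cells were infected with 0.5 MOI HIV-1 NL4-3 with or without compound, with DMSO as vehicle control. At 72 h post-infection, HSP90 protein was measured by immunoblotting and quantified by densitometry.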

[28] = target: Heat shock protein HSP90 (Homo sapiens) (UniProt P07900+P08238); assay: Inhibition of HSP90 (unknown origin) expressed in HEK-293T cells assessed as reduction in Tat-mediated transactivation at 1 uM measured at 48 hrs post-transfection by LTR-driven luciferase reporter gene assay; assay type: cell-based
Procedure, shortened: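 HEK-293T cells were co-transfected with p-LTR-Luc and Tat using PEI in the presence or absence of compound. At 48 h post-transfection, cells were harvested and luminescence and fluorescence were measured.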

[29] = Therapeutic index, ratio of CC50 for human CEM-GFP cells to IC50 for antiviral activity against HIV-1 NL4-3 infected in human CEM-GFP cells; assay type: toxicity, cell-based; settings: read-out: Ratio CC50/IC50; procedure, shortened: as §4
[30] = Ratio of therapeutic index for compound to therapeutic index of AZT
[31] = Ratio of therapeutic index for compound to therapeutic index of AUY922
[32] = target: Human immunodeficiency virus type 1 reverse transcriptase (Human immunodeficiency virus 1) (UniProt Q72547); settings: 500 nM
[33] = target: Protease (Human immunodeficiency virus 1) (UniProt Q9YQ12); assay: Inhibition of HIV-1 protease at 500 nM using synthetic peptide as substrate after 15 mins by fluorimetric based assay; procedure, shortened: as §6

Chain of Protease (Human immunodeficiency virus 1) (Q9YQ12 as listed by the source): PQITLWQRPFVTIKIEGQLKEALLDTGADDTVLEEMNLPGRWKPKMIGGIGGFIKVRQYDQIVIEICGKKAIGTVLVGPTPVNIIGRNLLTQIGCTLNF

Cc1ccc(NC(=O)Cc2cc(-c3cccs3)on2)cc1
MNTC at 48 h [1]: 100 nM | inhibition at 0.1 µM [2]: 56.9%

CC(C)NC(=O)Cc1cc(-c2ccccc2)on1
MNTC at 48 h [1]: 1000 nM | inhibition at 1 µM [3]: 85% | CC50 at 48 h [4]: 65.6 µM | IC50 [5]: 0.0395 µM | CC50 at 48 h [6]: 60.3 µM | CC50 at 48 h [7]: 56.6 µM | CC50 at 48 h [8]: 67.9 µM | IC50 [9]: 0.0527 µM | IC50 [10]: 0.053 µM | IC50 [11]: 0.0562 µM | selectivity ratio [12]: 1140 | selectivity ratio [13]: 1070 | selectivity ratio [14]: 1210 | inhibition [15]: Active | inhibition [16]: Active | inhibition [17]: Active | inhibition [18]: Active | inhibition [19]: Active | inhibition [20]: Active | inhibition [21]: Active | inhibition [22]: Active | inhibition [23]: Active | inhibition [24]: Active | inhibition [25]: inactive | inhibition [26]: inactive | Activity [27]: Active | inhibition [28]: Active | selectivity ratio [29]: 1660 | Ratio [30]: 1.5 | Ratio [31]: 3.5

Cc1ccnc2c1NC(=O)c1cccnc1N2C1CC1
inhibition [32]: Active

COc1ccc(-c2cc(CC(=O)Nc3cccc(C)c3)no2)cc1
MNTC at 48 h [1]: 1000 nM | inhibition at 1 µM [3]: 95.5% | CC50 at 48 h [4]: 15.7 µM | IC50 [5]: 0.284 µM | selectivity ratio [29]: 55.1

Cc1ccccc1NC(=O)Cc1cc(-c2ccccc2)on1
MNTC at 48 h [1]: 1000 nM | inhibition at 1 µM [3]: 23.5%

Cc1cn([C@H]2C[C@H](N=[N+]=[N-])[C@@H](CO)O2)c(=O)[nH]c1=O [ZIDOVUDINE]
CC50 at 48 h [4]: 13.9 µM | IC50 [5]: 0.0127 µM | selectivity ratio [29]: 1090

COC(=O)c1ccc(NC(=O)Cc2cc(-c3ccccc3)on2)cc1
MNTC at 48 h [1]: 100 nM | inhibition at 0.1 µM [2]: 27.7%

CC(C)(C)NC(=O)[C@@H]1CN(Cc2cccnc2)CCN1C[C@@H](O)C[C@@H](Cc1ccccc1)C(=O)N[C@H]1c2ccccc2C[C@H]1O
inhibition [33]: Active

Cc1ccc(NC(=O)Cc2cc(-c3ccccc3)on2)cc1
MNTC at 48 h [1]: 1000 nM | inhibition at 1 µM [3]: 98.4% | CC50 at 48 h [4]: 44 µM | IC50 [5]: 0.0868 µM | selectivity ratio [29]: 507
